ChEMBL document CHEMBL1765003, “Discovery of (1S,2R,3R)-2,3-dimethyl-2-phenyl-1-sulfamidocyclopropanecarboxylates: novel and highly selective aggrecanase inhibitors” (J Med Chem, 2011)
pIC50: −log10 of the molar value.

Experiments:
Stromelysin-1 = Stromelysin-1 (Homo sapiens, UniProt P08254); test: Inhibition of human recombinant MMP3 after 60 mins by fluorescence plate reader
Method in brief: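 rh-MMP-3 at 40 ng/mL with 10 μM MOCAc-Arg-Pro-Lys-Pro-Val-Glu-Nva-Trp-Arg-Lys(Dnp)-NH₂, in Tris-HCl pH 7.5/NaCl/CaCl₂/Brij-35 buffer. Inhibitor preincubated for 15 min at 25 °C. Fluorescence (ex 325/em 405 nm) read at 60 min. IC50 from three central linear points; at least two determinations averaged.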

[1] = biological target: T1, A disintegrin and metalloproteinase with thrombospondin motifs 4 (Homo sapiens, UniProt O75173); test: Inhibition of human recombinant aggrecanase 1 after 150 mins by fluorescence plate reader
T1 sequence (O75173 whole entry): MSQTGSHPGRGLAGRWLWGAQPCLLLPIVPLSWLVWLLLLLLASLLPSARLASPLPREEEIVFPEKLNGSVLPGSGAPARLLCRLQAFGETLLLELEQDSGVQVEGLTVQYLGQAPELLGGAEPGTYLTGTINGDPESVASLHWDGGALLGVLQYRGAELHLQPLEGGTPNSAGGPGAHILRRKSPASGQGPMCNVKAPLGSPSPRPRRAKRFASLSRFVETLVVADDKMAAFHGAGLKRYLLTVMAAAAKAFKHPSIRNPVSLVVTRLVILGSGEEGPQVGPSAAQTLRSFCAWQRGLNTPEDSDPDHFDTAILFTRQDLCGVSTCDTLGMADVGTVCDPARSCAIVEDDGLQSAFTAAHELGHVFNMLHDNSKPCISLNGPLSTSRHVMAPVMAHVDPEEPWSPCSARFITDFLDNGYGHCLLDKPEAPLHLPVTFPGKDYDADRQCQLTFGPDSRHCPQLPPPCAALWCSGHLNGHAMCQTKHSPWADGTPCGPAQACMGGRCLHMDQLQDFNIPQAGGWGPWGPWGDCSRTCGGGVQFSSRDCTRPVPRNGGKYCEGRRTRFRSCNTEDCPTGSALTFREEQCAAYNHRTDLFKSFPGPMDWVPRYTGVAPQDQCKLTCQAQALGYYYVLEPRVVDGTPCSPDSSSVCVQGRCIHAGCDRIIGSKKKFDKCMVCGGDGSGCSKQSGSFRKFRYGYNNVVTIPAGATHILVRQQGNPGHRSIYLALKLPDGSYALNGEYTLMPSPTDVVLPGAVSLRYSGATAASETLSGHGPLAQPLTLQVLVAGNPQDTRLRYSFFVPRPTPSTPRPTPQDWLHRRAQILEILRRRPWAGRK

Interstitial collagenase = biological target: T2, Interstitial collagenase (Homo sapiens, UniProt P03956); test: Inhibition of human recombinant MMP1 after 60 mins by fluorescence plate reader
T2 sequence (P03956 whole entry): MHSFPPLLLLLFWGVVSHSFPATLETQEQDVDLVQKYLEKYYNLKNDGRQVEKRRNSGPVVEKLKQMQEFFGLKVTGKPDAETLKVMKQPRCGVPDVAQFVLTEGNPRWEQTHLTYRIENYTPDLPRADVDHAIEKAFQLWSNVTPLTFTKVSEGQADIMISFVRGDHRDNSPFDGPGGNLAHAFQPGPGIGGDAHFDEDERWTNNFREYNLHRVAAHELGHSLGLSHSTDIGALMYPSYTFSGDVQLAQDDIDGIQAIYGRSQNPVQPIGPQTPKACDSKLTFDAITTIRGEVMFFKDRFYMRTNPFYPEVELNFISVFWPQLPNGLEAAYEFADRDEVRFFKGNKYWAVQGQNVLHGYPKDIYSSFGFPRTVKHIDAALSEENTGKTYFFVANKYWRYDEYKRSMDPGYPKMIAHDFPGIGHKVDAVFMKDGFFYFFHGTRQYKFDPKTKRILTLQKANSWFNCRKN
Method in brief: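 Recombinant human enzyme at 20 ng/mL with 10 μM MOCAc-Lys-Pro-Leu-Gly-Leu-A2pr(Dnp)-Ala-Arg-NH₂, in 100 mM Tris-HCl pH 7.5, 150 mM NaCl, 10 mM CaCl₂, 0.05% Brij-35. Enzyme pretreated with inhibitor for 15 min at 25 °C, then substrate added. Fluorescence (ex 325, em 405 nm) read at 60 min. IC50 taken from three points in the linear range; mean of ≥2 determinations.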

Cytochrome P450 2C9 = Cytochrome P450 2C9 (Homo sapiens, UniProt P11712); test: Inhibition of CYP2C9 at up to 50 uM; assay type: ADME
Chain of Cytochrome P450 2C9 (P11712 whole entry): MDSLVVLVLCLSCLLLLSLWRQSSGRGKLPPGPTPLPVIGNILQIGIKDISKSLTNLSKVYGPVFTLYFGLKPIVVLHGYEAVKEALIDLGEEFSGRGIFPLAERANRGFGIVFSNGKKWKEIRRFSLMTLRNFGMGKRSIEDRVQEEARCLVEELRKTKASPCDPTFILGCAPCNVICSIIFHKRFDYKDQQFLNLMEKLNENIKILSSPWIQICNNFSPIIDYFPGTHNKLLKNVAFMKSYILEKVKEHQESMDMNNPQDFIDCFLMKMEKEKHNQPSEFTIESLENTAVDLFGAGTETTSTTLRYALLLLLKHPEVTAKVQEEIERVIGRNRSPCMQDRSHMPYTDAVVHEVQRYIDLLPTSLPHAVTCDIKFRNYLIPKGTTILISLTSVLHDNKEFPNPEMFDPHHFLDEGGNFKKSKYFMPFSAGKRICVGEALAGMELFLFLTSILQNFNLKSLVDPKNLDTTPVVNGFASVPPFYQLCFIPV

Collagenase 3 = Collagenase 3 (Homo sapiens, UniProt P45452); test: Inhibition of human recombinant MMP13 after 60 mins by fluorescence plate reader
Method in brief: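 rh-MMP-13 at 40 ng/mL with 5 μM 7-MCA-Pro-CHA-Gly-NVal-His-Ala-DPA, in Tris-HCl pH 7.5/NaCl/CaCl₂/0.05% Brij-35. Pretreatment with inhibitor for 15 min at 25 °C, then substrate started the reaction. Fluorescence (ex 325/em 405 nm) read at 60 min. IC50 from three central linear points, averaged over ≥2 determinations.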

Cytochrome P450 3A4 = Cytochrome P450 3A4 (Homo sapiens, UniProt P08684); test: Inhibition of CYP3A4 at up to 50 uM; assay type: ADME
Chain of Cytochrome P450 3A4 (P08684 whole entry): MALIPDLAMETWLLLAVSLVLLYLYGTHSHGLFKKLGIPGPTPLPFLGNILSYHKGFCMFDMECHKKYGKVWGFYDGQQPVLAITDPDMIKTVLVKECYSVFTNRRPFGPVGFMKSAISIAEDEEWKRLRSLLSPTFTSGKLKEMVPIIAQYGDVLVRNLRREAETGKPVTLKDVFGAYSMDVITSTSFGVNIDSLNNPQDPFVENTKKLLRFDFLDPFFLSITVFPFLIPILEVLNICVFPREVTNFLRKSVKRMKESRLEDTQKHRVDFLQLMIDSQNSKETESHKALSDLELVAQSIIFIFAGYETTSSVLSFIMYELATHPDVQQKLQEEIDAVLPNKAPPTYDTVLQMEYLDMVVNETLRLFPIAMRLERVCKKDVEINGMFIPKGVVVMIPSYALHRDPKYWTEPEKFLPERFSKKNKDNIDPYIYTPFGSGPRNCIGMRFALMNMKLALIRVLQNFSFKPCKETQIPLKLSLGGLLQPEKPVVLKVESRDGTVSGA

[2] = Clearance in Sprague-Dawley rat at 1 mg/kg, iv; assay type: ADME, organism-based; parameters: dose 1 mg/kg, route intravenous; settings: in vivo
Method in brief: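 Intravenous dose of 1 mg/kg. Blood sampled at 0.50, 1, 2, 4, 8 and 24 h. Plasma obtained by centrifugation at 10 000 rpm for 5 min and kept at −20 °C until analysis.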

Cytochrome P450 1A2 = biological target: T3, Cytochrome P450 1A2 (Homo sapiens, UniProt P05177); test: Inhibition of CYP1A2 at up to 50 uM; assay type: ADME
T3 sequence (P05177 whole entry): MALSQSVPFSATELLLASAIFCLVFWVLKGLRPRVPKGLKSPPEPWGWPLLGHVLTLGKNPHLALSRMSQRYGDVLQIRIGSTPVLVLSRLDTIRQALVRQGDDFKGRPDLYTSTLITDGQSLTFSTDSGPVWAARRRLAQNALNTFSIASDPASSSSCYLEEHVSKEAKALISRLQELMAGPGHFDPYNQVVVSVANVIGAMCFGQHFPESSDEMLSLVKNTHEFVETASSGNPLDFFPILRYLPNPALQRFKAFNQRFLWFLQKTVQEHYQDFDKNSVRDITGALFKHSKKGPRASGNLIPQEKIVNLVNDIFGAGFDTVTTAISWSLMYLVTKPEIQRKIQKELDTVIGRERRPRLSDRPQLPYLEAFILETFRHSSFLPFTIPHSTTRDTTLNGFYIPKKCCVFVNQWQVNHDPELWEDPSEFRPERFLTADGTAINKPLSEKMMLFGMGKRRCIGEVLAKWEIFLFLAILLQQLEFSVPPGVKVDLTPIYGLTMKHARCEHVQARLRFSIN

[3] = AUC in Sprague-Dawley rat at 10 mg/kg, po; assay type: ADME, organism-based; parameters: dose 10 mg/kg, route oral; settings: plasma
Cytochrome P450 2D6 = Cytochrome P450 2D6 (Homo sapiens, UniProt P10635); test: Inhibition of CYP2D6 at up to 50 uM; assay type: ADME
Chain of Cytochrome P450 2D6 (P10635 whole entry): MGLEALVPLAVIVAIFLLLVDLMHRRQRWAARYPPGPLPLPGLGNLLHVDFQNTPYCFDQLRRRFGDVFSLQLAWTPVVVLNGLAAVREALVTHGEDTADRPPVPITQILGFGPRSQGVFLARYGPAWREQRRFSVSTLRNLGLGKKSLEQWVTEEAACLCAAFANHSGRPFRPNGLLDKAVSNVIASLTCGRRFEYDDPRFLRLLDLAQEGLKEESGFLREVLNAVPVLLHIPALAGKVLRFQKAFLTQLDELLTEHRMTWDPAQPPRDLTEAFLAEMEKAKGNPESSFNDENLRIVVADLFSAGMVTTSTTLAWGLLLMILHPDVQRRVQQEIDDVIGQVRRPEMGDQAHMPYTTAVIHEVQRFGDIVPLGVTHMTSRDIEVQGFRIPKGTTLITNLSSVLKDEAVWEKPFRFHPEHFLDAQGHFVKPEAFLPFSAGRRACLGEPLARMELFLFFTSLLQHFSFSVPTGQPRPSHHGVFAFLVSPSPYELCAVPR

Chain of Stromelysin-1 (P08254 whole entry): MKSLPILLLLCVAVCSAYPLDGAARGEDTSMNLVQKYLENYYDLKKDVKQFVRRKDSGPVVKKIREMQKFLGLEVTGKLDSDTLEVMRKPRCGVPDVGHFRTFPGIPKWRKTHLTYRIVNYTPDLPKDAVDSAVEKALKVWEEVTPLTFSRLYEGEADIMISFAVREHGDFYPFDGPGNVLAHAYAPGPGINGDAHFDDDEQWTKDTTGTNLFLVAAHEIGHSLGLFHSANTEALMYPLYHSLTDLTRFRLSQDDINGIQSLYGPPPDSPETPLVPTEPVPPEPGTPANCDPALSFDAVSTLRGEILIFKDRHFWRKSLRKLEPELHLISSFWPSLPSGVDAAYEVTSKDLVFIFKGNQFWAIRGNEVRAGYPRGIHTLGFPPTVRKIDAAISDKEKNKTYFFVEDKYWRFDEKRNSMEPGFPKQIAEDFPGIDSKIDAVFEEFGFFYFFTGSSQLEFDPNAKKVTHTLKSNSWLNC

With C[C@@H]1[C@](C)(c2ccccc2)[C@]1(NS(=O)(=O)N1CCc2c(nc3cc(F)ccn23)C1)C(=O)O the pIC50 (Stromelysin-1) was 5.02, the pIC50 [1] was 7.64 and the pIC50 (Interstitial collagenase) was less than 5.00. For the same compound, the “inhibition (INH)” value (Cytochrome P450 2C9) was “Not Active”, the pIC50 (Collagenase 3) was less than 5.00 and the “inhibition (INH)” value (Cytochrome P450 3A4) was “Not Active”. The clearance [2] was 1 mL/min/kg, the “inhibition (INH)” value (Cytochrome P450 1A2) was “Not Active” and the AUC [3] was 421 µM·h. For the same compound, the “inhibition (INH)” value (Cytochrome P450 2D6) was “Not Active”.
